{"source": "paper PMC4764081", "about": "(Science (New York, N.Y.), 2015)", "key": {"centrosomes [1]": {"system": "centrosomes", "experiment": "centrosome amplification in cells", "assay_type": "cell-based", "settings": "fig. S1"}, "p53": {"system": "p53", "experiment": "Western blot of p53 in RPE1 cells", "assay_type": "cell-based, human", "settings": "RPE1, without genotoxic stress"}, "[2]": {"system": "RPE1 human retinal pigment epithelial cells", "experiment": "RPE1 passaging assay and flow cytometry", "assay_type": "cell-based", "summary_of_the_method": "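RPE1 cells passaged with inhibitor added on day 0 and washed out on day 8; proliferation followed over serial passages. Data are means ± SD, N = 2.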"}, "[3]": {"target": "T1, Polo-like kinase 4 (Plk4) (Homo sapiens, UniProt O00444)", "T1 sequence (O00444 1-970)": "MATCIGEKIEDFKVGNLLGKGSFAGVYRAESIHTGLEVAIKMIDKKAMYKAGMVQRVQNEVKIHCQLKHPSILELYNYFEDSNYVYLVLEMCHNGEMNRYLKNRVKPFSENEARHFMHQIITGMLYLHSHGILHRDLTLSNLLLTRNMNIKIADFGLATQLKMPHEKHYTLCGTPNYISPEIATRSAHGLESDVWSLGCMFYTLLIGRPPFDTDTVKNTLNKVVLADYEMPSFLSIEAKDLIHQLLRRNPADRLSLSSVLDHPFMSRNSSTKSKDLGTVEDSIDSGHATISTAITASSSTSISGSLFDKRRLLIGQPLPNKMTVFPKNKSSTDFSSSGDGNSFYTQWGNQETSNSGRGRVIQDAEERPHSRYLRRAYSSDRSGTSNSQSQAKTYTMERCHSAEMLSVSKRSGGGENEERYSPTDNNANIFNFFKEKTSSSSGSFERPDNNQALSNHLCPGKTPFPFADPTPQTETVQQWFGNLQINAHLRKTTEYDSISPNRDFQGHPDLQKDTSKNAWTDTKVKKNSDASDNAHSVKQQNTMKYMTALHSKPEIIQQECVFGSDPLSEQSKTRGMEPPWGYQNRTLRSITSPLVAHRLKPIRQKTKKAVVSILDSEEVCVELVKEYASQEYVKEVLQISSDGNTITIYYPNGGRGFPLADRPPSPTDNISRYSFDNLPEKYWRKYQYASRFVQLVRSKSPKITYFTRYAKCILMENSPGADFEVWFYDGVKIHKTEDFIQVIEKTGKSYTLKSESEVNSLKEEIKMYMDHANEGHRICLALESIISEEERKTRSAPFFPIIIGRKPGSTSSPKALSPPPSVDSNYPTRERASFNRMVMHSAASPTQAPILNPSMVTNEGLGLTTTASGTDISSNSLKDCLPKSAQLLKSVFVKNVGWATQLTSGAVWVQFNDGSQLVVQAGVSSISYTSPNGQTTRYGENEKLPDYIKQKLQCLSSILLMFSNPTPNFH", "experiment": "Plk4 inhibition in vitro", "assay_type": "biochemical", "settings": "read-out: inhibition constant (Ki)"}, "centrosomes [4]": {"system": "centrosomes", "experiment": "centrosome depletion", "assay_type": "cell-based", "settings": "cellular activity"}, "g-H2A.X foci": {"system": "g-H2A.X foci", "experiment": "g-H2A.X foci in RPE1 nuclei", "assay_type": "cell-based, human", "settings": "RPE1 treated cells", "summary_of_the_method": "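γ-H2A.X foci, marking double-strand DNA breaks, counted in nuclei of treated RPE1 cells. Values are means ± SD, N = 3.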"}, "NIH/3T3 cells": {"system": "NIH/3T3 cells", "experiment": "mitotic duration by imaging, NIH/3T3", "assay_type": "cell-based, mouse", "settings": "centrosome-less NIH/3T3 cells"}, "[5]": {"system": "RPE1 cells expressing G95L Plk4", "experiment": "RPE1 Plk4 G95L knock-in cells, centrosome number and passaging", "assay_type": "cell-based, human", "settings": "RPE1, both endogenous PLK4 alleles G95L"}, "[6]": {"system": "NIH/3T3 cells induced to overexpress Plk4-GFP", "experiment": "centriole amplification in cells overexpressing wild-type or G95L Plk4-GFP", "assay_type": "cell-based, mouse"}, "[7]": {"system": "RPE1 cells coexpressing centrin-GFP and H2B-RFP", "experiment": "RPE1 lineage analysis by live-cell imaging", "assay_type": "cell-based, human", "settings": "acute treatment", "summary_of_the_method": "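RPE1 cells coexpressing centrin-GFP and H2B-RFP filmed after inhibitor addition. Both GFP and RFP channels were imaged at first to count centrosomes and follow mother-cell mitosis. Daughter fate was then tracked with RFP only. Arrest was scored as failure to enter mitosis within 48 hours of cell birth, and the percentage arresting per generation was reported; N = 2.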"}, "[8]": {"system": "HeLa human cervical carcinoma cells", "experiment": "centriole/centrosome depletion and washout in HeLa cells", "assay_type": "cell-based", "summary_of_the_method": "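HeLa cells under continuous treatment scored for foci carrying centriolar and pericentriolar markers at each round of division. Cells were imaged 7 days after inhibitor addition and again 10 days after washout.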"}, "HeLa cells": {"system": "HeLa cells", "experiment": "mitotic duration by imaging, HeLa", "assay_type": "cell-based, human", "settings": "centrosome-less HeLa cells"}, "[9]": {"system": "multiciliated Xenopus epithelial cells", "experiment": "centriole number in multiciliated Xenopus epithelial cells", "assay_type": "cell-based"}}}
{"smiles": "COc1ccc2c(c1)[C@]1(C[C@H]1c1ccc3c(/C=C/c4ccc(CN5C[C@@H](C)O[C@@H](C)C5)cc4)n[nH]c3c1)C(=O)N2", "note": "[CFI-400945]", "values": [{"measurement": "effect on centrosome number", "setting": "centrosomes [1]", "result": "induces centrosome amplification"}]}
{"smiles": "CCOc1cc(C(C)(C)C)ccc1C1=N[C@@](C)(c2ccc(Cl)cc2)[C@@](C)(c2ccc(Cl)cc2)N1C(=O)N1CCN(CCCS(C)(=O)=O)CC1", "note": "[R7112, reference compound]", "values": [{"measurement": "effect on p53 levels", "setting": "p53", "result": "raised p53 levels"}, {"measurement": "proliferation after washout", "setting": "[2]; RPE1, addition day 0, washout day 8", "result": "resumption of proliferation"}]}
{"smiles": "COc1c(Nc2cc(C)[nH]n2)nc(Sc2ccc(S(=O)(=O)Cc3cccc([N+](=O)[O-])c3F)cc2F)nc1N1CCCCC1", "note": "[centrinone-B]", "values": [{"measurement": "Ki", "setting": "[3]", "result": 0.6, "unit": "nM"}, {"measurement": "centrosome depletion at (concentration)", "setting": "centrosomes [4]", "result": 500, "unit": "nM"}]}
{"smiles": "COc1c(Nc2cc(C)[nH]n2)nc(Sc2ccc(S(=O)(=O)Cc3cccc([N+](=O)[O-])c3F)cc2F)nc1N1CCOCC1", "note": "[centrinone]", "values": [{"measurement": "g-H2A.X foci abundance", "setting": "g-H2A.X foci", "result": "not more abundant"}, {"measurement": "increase of mitotic duration", "setting": "NIH/3T3 cells", "result": "~20", "unit": "min"}, {"measurement": "centrosome depletion at (concentration)", "setting": "centrosomes [4]", "result": 100, "unit": "nM"}, {"measurement": "centrosome loss or proliferation arrest", "setting": "[5]", "result": "did not lead to centrosome loss or proliferation arrest"}, {"measurement": "effect on centriole amplification", "setting": "[6]", "result": "blocked centriole amplification"}, {"measurement": "fraction of progeny arrested", "setting": "[7]; one-centrosome progeny of pioneer one-centrosome mothers", "result": 25.5, "unit": "%"}, {"measurement": "fraction of progeny arrested", "setting": "[7]; progeny of pioneer zero-centrosome mothers", "result": 70, "unit": "%"}, {"measurement": "fraction of progeny arrested", "setting": "[7]; zero-centrosome progeny of pioneer one-centrosome mothers", "result": 33.0, "unit": "%"}, {"measurement": "reversibility of centriole loss", "setting": "[8]; 10 days after washout", "result": "fully reversible"}, {"measurement": "effect on centriolar and pericentriolar material foci", "setting": "[8]; at each round of cell division", "result": "progressive reduction"}, {"measurement": "effect on cell cycle", "setting": "[2]; RPE1, 12-day passaging assay and flow cytometry", "result": "cell cycle arrest in G1"}, {"measurement": "increase of mitotic duration", "setting": "HeLa cells", "result": "~1", "unit": "h"}, {"measurement": "effect on centriole number", "setting": "[9]", "result": "reduced centriole number"}]}
